In ChEMBL document CHEMBL4130578, “Synthesis, biological evaluation and structure-activity relationship studies of hederacolchiside E and its derivatives as potential anti-Alzheimer agents” (Eur J Med Chem, 2018):
The source made the active and inactive calls. The calls are words filed in the database; no cut-off is given here.

Columns and labels:
PC-12 [1] = test: Cytotoxicity against rat PC12 cells assessed as decrease in cell viability at high concentration after 12 hrs by MTT assay; type: cell-based; settings: pc-12, 12 h
PC-12 [2] = test: Cytoprotection against amyloid beta (1 to 42)-induced cell injury in rat PC12 cells assessed as cell viability at 10 uM preincubated for 12 hrs followed by amyloid beta (1 to 42) addition measured after 12 hrs by MTT assay (reference value: 55.3 +/- 1.5%); type: functional; settings: read-out: Activity
PC-12 [3] = test: Cytoprotection against amyloid beta (1 to 42)-induced cell injury in rat PC12 cells assessed as cell viability at 50 uM preincubated for 12 hrs followed by amyloid beta (1 to 42) addition measured after 12 hrs by MTT assay (reference value: 55.3 +/- 1.5%); type: functional; settings: read-out: Activity
PC-12 [4] = test: Cytoprotection against H2O2-induced cell injury in rat PC12 cells assessed as increase in cell viability at 1 to 10 uM preincubated for 12 hrs followed by H2O2 addition measured after 12 hrs by MTT assay; type: functional, cell-based
Procedure, shortened: (§1)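 PC12 cells grown in RPMI-1640 with 15% FBS and penicillin/streptomycin, subcultured every 2 days and cultured 8 days before use. Cells seeded at 1 × 10^4/well, after 12 h pretreated with compound 12 h, then exposed to 200 µM H2O2 for 12 h. MTT added for 4 h, formazan dissolved in DMSO, OD 490 nm read. Viability given as % of untreated control, mean ± SD, n = 3, ANOVA with Dunnett's test.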

PC-12 [5] = test: Cytotoxicity against rat PC12 cells assessed as decrease in cell viability at 50 uM after 12 hrs by MTT assay; type: cell-based; settings: pc-12, 12 h
PC-12 [6] = test: Cytoprotection against amyloid beta (1 to 42)-induced cell injury in rat PC12 cells assessed as cell viability at 100 uM preincubated for 12 hrs followed by amyloid beta (1 to 42) addition measured after 12 hrs by MTT assay (reference value: 55.3 +/- 1.5%); type: functional; settings: read-out: Activity
PC-12 [7] = test: Cytoprotection against amyloid beta (1 to 42)-induced toxicity in rat PC12 cells assessed as LDH release at 10 uM preincubated with cells followed by amyloid beta (1 to 42) addition measured after 24 hrs by LDH assay (reference value: 153%); type: functional
PC-12 [8] = test: Cytoprotection against amyloid beta (1 to 42)-induced toxicity in rat PC12 cells assessed as LDH release at 50 uM preincubated with cells followed by amyloid beta (1 to 42) addition measured after 24 hrs by LDH assay (reference value: 153%); type: functional
PC-12 [9] = test: Cytoprotection against amyloid beta (1 to 42)-induced toxicity in rat PC12 cells assessed as LDH release at 100 uM preincubated with cells followed by amyloid beta (1 to 42) addition measured after 24 hrs by LDH assay (reference value: 153%); type: functional
PC-12 [10] = test: Cytoprotection against amyloid beta (1 to 42)-induced oxidative damage in rat PC12 cells assessed as intracellular ROS level at 10 uM preincubated with cells followed by amyloid beta (1 to 42) addition measured after 24 hrs by DCFH-DA staining based flow cytometry (reference value: 51.4%); type: functional
PC-12 [11] = test: Cytoprotection against amyloid beta (1 to 42)-induced oxidative damage in rat PC12 cells assessed as intracellular ROS level at 50 uM preincubated with cells followed by amyloid beta (1 to 42) addition measured after 24 hrs by DCFH-DA staining based flow cytometry (reference value: 51.4%); type: functional
PC-12 [12] = test: Cytoprotection against amyloid beta (1 to 42)-induced oxidative damage in rat PC12 cells assessed as intracellular ROS level at 100 uM preincubated with cells followed by amyloid beta (1 to 42) addition measured after 24 hrs by DCFH-DA staining based flow cytometry (reference value: 51.4%); type: functional
PC-12 [13] = test: Cytoprotection against amyloid beta (1 to 42)-induced oxidative damage in rat PC12 cells assessed as reduction in intracellular ROS level preincubated with cells followed by amyloid beta (1 to 42) addition measured after 24 hrs by DCFH-DA staining based flow cytometry; type: functional, cell-based
PC-12 [14] = test: Cytoprotection against amyloid beta (1 to 42)-induced damage in rat PC12 cells assessed as reduction in intracellular MDA level preincubated with cells followed by amyloid beta (1 to 42) addition measured after 24 hrs by TBA assay; type: functional, cell-based
Procedure, shortened: (§2)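 For the MDA readout, PC12 cells were given 40 µM Aβ1-42 for 24 h with or without compound (10, 50, 100 µM). Samples were mixed with two volumes of TBA reagent (0.375% TBA, 15% trichloroacetic acid, 0.1 mM EDTA) and heated at 95 °C for 40 min. After cooling and centrifugation at 3000 × g for 10 min, supernatant A532 was read. Mean ± SD, n = 3.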

PC-12 [15] = test: Cytoprotection against amyloid beta (1 to 42)-induced damage in rat PC12 cells assessed as intracellular MDA level at 10 uM preincubated with cells followed by amyloid beta (1 to 42) addition measured after 24 hrs by TBA assay; type: functional; procedure, shortened: as §2
PC-12 [16] = test: Cytoprotection against amyloid beta (1 to 42)-induced damage in rat PC12 cells assessed as intracellular MDA level at 50 uM preincubated with cells followed by amyloid beta (1 to 42) addition measured after 24 hrs by TBA assay; type: functional; procedure, shortened: as §2
PC-12 [17] = test: Cytoprotection against amyloid beta (1 to 42)-induced damage in rat PC12 cells assessed as intracellular MDA level at 100 uM preincubated with cells followed by amyloid beta (1 to 42) addition measured after 24 hrs by TBA assay; type: functional; procedure, shortened: as §2
PC-12 [18] = test: Cytoprotection against H2O2-induced cell injury in rat PC12 cells assessed as increase in cell viability preincubated for 12 hrs followed by H2O2 addition measured after 12 hrs by MTT assay; type: functional, cell-based; procedure, shortened: as §1

Compound	viability at 10 µM (PC-12 [2]) [%]	viability at 50 µM (PC-12 [3]) [%]	viability at 100 µM (PC-12 [6]) [%]	Activity (PC-12 [18])	other results
C[C@@H]1O[C@@H](O[C@H]2[C@H](O[C@H]3CC[C@]4(C)[C@H]5CC=C6[C@@H]7CC(C)(C)CC[C@]7(C(=O)O[C@@H]7O[C@H](CO[C@@H]8O[C@H](CO)[C@@H](O)[C@H](O)[C@H]8O)[C@@H](O)[C@H](O)[C@H]7O)CC[C@@]6(C)[C@]5(C)CC[C@H]4C3(C)C)OC[C@H](O[C@@H]3O[C@H](CO)[C@@H](O)[C@H](O)[C@H]3O)[C@@H]2O)[C@H](O)[C@H](O)[C@H]1O	29.5	19.8	–	–	Activity (PC-12 [1]): Toxic
C[C@@H]1O[C@@H](O[C@H]2[C@H](O[C@H]3CC[C@]4(C)[C@H]5CC=C6[C@@H]7CC(C)(C)CC[C@]7(C(=O)O[C@@H]7O[C@H](CO)[C@@H](O)[C@H](O)[C@H]7O)CC[C@@]6(C)[C@]5(C)CC[C@H]4C3(C)C)OC[C@H](O[C@@H]3O[C@H](CO)[C@@H](O)[C@H](O)[C@H]3O)[C@@H]2O)[C@H](O)[C@H](O)[C@H]1O	14.5	10.3	–	–	Activity (PC-12 [1]): Toxic
C[C@@H]1O[C@@H](O[C@H]2[C@H](O)[C@@H](O)[C@H](OC[C@H]3O[C@@H](OC(=O)[C@]45CCC(C)(C)C[C@H]4C4=CC[C@@H]6[C@@]7(C)CC[C@H](O[C@@H]8OC[C@H](O)[C@H](O)[C@H]8O)C(C)(C)[C@@H]7CC[C@@]6(C)[C@]4(C)CC5)[C@H](O)[C@@H](O)[C@@H]3O)O[C@@H]2CO)[C@H](O)[C@H](O)[C@H]1O [CIWUJIANOSIDE C3]	55.9	69.9	79.1	–	Activity (PC-12 [4]): Active; Activity (PC-12 [5]): Toxic; Activity (PC-12 [7]): 143.7%; Activity (PC-12 [8]): 134.4%; Activity (PC-12 [9]): 126.3%; Activity (PC-12 [10]): 45%; Activity (PC-12 [11]): 30.7%; Activity (PC-12 [12]): 20.6%; Activity (PC-12 [13]): Dose-dependent effect; Activity (PC-12 [14]): Dose-dependent effect; Activity (PC-12 [15]): 2 nmol/mL; Activity (PC-12 [16]): 1.6 nmol/mL; Activity (PC-12 [17]): 1.2 nmol/mL
C[C@@H]1O[C@@H](O[C@H]2[C@H](O[C@H]3CC[C@]4(C)[C@H]5CC=C6[C@@H]7CC(C)(C)CC[C@]7(C(=O)O[C@@H]7O[C@H](CO[C@@H]8O[C@H](CO)[C@@H](O[C@@H]9O[C@@H](C)[C@H](O)[C@@H](O)[C@H]9O)[C@H](O)[C@H]8O)[C@@H](O)[C@H](O)[C@H]7O)CC[C@@]6(C)[C@]5(C)CC[C@H]4C3(C)C)OC[C@H](O[C@@H]3OC[C@@H](O)[C@H](O)[C@H]3O)[C@@H]2O)[C@H](O)[C@H](O)[C@H]1O	52.7	55.7	–	Dose-dependent effect	–
C[C@@H]1O[C@@H](O[C@H]2[C@H](O[C@H]3CC[C@]4(C)[C@H]5CC=C6[C@@H]7CC(C)(C)CC[C@]7(C(=O)O[C@@H]7O[C@H](CO[C@@H]8O[C@H](CO)[C@@H](O[C@@H]9O[C@@H](C)[C@H](O)[C@@H](O)[C@H]9O)[C@H](O)[C@H]8O)[C@@H](O)[C@H](O)[C@H]7O)CC[C@@]6(C)[C@]5(C)CC[C@H]4C3(C)C)OC[C@H](O[C@@H]3O[C@H](CO)[C@H](O)[C@H](O)[C@H]3O)[C@@H]2O)[C@H](O)[C@H](O)[C@H]1O	52.6	58.6	–	Dose-dependent effect	–
C[C@@H]1O[C@@H](O[C@H]2[C@H](O[C@H]3CC[C@]4(C)[C@H]5CC=C6[C@@H]7CC(C)(C)CC[C@]7(C(=O)O[C@@H]7O[C@H](CO[C@@H]8O[C@H](CO)[C@@H](O[C@@H]9O[C@@H](C)[C@H](O)[C@@H](O)[C@H]9O)[C@H](O)[C@H]8O)[C@@H](O)[C@H](O)[C@H]7O)CC[C@@]6(C)[C@]5(C)CC[C@H]4C3(C)C)OC[C@H](O[C@@H]3O[C@H](CO)[C@@H](O)[C@H](O)[C@H]3O)[C@@H]2O)[C@H](O)[C@H](O)[C@H]1O	57	65.8	70.4	Dose-dependent effect	Activity (PC-12 [7]): 147.4%; Activity (PC-12 [8]): 138.5%; Activity (PC-12 [9]): 126.7%; Activity (PC-12 [10]): 43%; Activity (PC-12 [11]): 35%; Activity (PC-12 [12]): 29.2%; Activity (PC-12 [13]): Dose-dependent effect; Activity (PC-12 [14]): Dose-dependent effect; Activity (PC-12 [15]): 2.5 nmol/mL; Activity (PC-12 [16]): 1.9 nmol/mL; Activity (PC-12 [17]): 1.3 nmol/mL
C[C@@H]1O[C@@H](O[C@H]2[C@H](O[C@H]3CC[C@]4(C)[C@H]5CC=C6[C@@H]7CC(C)(C)CC[C@]7(C(=O)O[C@@H]7O[C@H](CO[C@@H]8O[C@H](CO)[C@@H](O[C@@H]9O[C@@H](C)[C@H](O)[C@@H](O)[C@H]9O)[C@H](O)[C@H]8O)[C@@H](O)[C@H](O)[C@H]7O)CC[C@@]6(C)[C@]5(C)CC[C@H]4C3(C)C)OC[C@H](O[C@@H]3O[C@H](CO)[C@@H](O)[C@H]3O)[C@@H]2O)[C@H](O)[C@H](O)[C@H]1O	58.5	57.9	–	Dose-dependent effect	–
C[C@@H]1O[C@@H](O[C@H]2[C@H](O[C@H]3CC[C@]4(C)[C@H]5CC=C6[C@@H]7CC(C)(C)CC[C@]7(C(=O)O[C@@H]7O[C@H](CO[C@@H]8O[C@H](CO)[C@@H](O[C@@H]9O[C@@H](C)[C@H](O)[C@@H](O)[C@H]9O)[C@H](O)[C@H]8O)[C@@H](O)[C@H](O)[C@H]7O)CC[C@@]6(C)[C@]5(C)CC[C@H]4C3(C)C)OC[C@H](O)[C@@H]2O)[C@H](O)[C@H](O)[C@H]1O [HEDERASAPONIN B]	54.3	60.3	–	–	Activity (PC-12 [4]): Active; Activity (PC-12 [5]): Toxic
C[C@@H]1O[C@@H](O[C@H]2[C@H](O[C@H]3CC[C@]4(C)[C@H]5CC=C6[C@@H]7CC(C)(C)CC[C@]7(C(=O)O[C@@H]7O[C@H](CO[C@@H]8O[C@H](CO)[C@@H](O[C@@H]9O[C@@H](C)[C@H](O)[C@@H](O)[C@H]9O)[C@H](O)[C@H]8O)[C@@H](O)[C@H](O)[C@H]7O)CC[C@@]6(C)[C@]5(C)CC[C@H]4C3(C)C)OC[C@H](O[C@@H]3OC[C@H](O)[C@H](O)[C@H]3O)[C@@H]2O)[C@H](O)[C@H](O)[C@H]1O	58.3	59.7	–	Dose-dependent effect	–
C[C@@H]1O[C@@H](O[C@H]2[C@H](O[C@H]3CC[C@]4(C)[C@H]5CC=C6[C@@H]7CC(C)(C)CC[C@]7(C(=O)O[C@@H]7O[C@H](CO[C@@H]8O[C@H](CO)[C@@H](O[C@@H]9O[C@@H](C)[C@H](O)[C@@H](O)[C@H]9O)[C@H](O)[C@H]8O)[C@@H](O)[C@H](O)[C@H]7O)CC[C@@]6(C)[C@]5(C)CC[C@H]4C3(C)C)OC[C@H](O[C@@H]3O[C@@H](C)[C@H](O)[C@@H](O)[C@H]3O)[C@@H]2O)[C@H](O)[C@H](O)[C@H]1O	61.4	68.4	74.6	Dose-dependent effect	–
